Experimental data: ChEMBL document CHEMBL1126849, “Synthesis of A-ring fluorinated derivatives of (17 alpha,20E/Z)-[125I]iodovinylestradiols: effect on receptor binding and receptor-mediated target tissue uptake” (J Med Chem, 1993)

Assays:
Settings in all cases: in vivo
[1] = system: Rattus norvegicus; assay: Biodistribution in blood of immature female rat after 1 hr administration of 3 micro Ci (111 kBq) in the presence of (+E2); format: ADME, organism-based
Method in brief: (§1)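 Immature female Long Evans rats (21–24 days, 45–70 g), unanesthetized in retention cages, given 3 µCi (111 kBq) 125I-labeled steroid i.v. via lateral tail vein. Vehicle was ethanol diluted in saline containing 1% Tween-80, giving 9% ethanol final. The blocking group received 60 µg unlabeled estradiol co-injected. Rats were killed under ether by axillary bleeding, and tissues were KCl-washed and gamma-counted. Data are %ID/g, mean ± SE, n=3–5.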

[2] = system: Rattus norvegicus; assay: Biodistribution in lungs of immature female rat after 3 hour administration of 3 micro Ci (111 kBq) in the absence of 60 microg estradiol; format: ADME, organism-based, Lung
Method in brief: (§2)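 Immature female Long Evans rats (21–24 days, 45–70 g), three to five per group, given 125I-labeled steroid (3 μCi, 111 kBq) by lateral tail vein without anesthesia. Vehicle: ethanol diluted in saline with 1% Tween-80, final ethanol 9%, 0.22 μm filtered. +E2 groups received 60 μg unlabeled estradiol co-injected. Killed under ether at set times; tissues KCl-washed, blotted, weighed, gamma counted; %ID/g, mean with SE.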

[3] = system: Rattus norvegicus; assay: Biodistribution in kidney of immature female rat after 12 hour administration of 3 micro Ci (111 kBq) in the absence of 60 microg estradiol; format: ADME, organism-based; method in brief: as §1
[4] = system: Rattus norvegicus; assay: Biodistribution in fat of immature female rat after 5 hour administration of 3 micro Ci (111 kBq) in the absence of 60 microg estradiol; format: ADME, organism-based, Adipose tissue; method in brief: as §1
[5] = system: Rattus norvegicus; assay: Biodistribution in thyroid of immature female rat after 1 hr administration of 3 micro Ci (111 kBq) in the presence of (+E2); format: ADME, organism-based, Thyroid gland; method in brief: as §2
[6] = system: Rattus norvegicus; assay: Biodistribution in spleen of immature female rat after 1 hr administration of 3 micro Ci (111 kBq) in the presence of (+E2); format: ADME, organism-based; method in brief: as §2
[7] = system: Rattus norvegicus; assay: Biodistribution in blood of immature female rat after 5 hour administration of 3 micro Ci (111 kBq) in the absence of 60 microg estradiol; format: ADME, organism-based; method in brief: as §1
[8] = system: Rattus norvegicus; assay: Biodistribution in spleen of immature female rat after 5 hour administration of 3 micro Ci (111 kBq) in the absence of 60 microg estradiol; format: ADME, organism-based; method in brief: as §2
[9] = system: Rattus norvegicus; assay: Biodistribution in uterus / blood of immature female rat after 5 hour administration of 3 micro Ci (111 kBq) in the absence of 60 microg estradiol; format: ADME, organism-based
Method in brief: (§3)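 Same in vivo procedure: immature female Long Evans rats (21–24 days), three to five per group, 3 μCi (111 kBq) tracer i.v. via tail vein in 9% ethanol/saline/1% Tween-80, ± 60 μg estradiol co-injected at 1 h. Uterus %ID/g (gamma counting) divided by blood, or by nontarget organ (muscle, spleen, lungs), %ID/g to give ratios.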

[10] = system: Rattus norvegicus; assay: Biodistribution in uterus / spleen, muscle, lungs of immature female rat after 3 hour administration of 3 micro Ci (111 kBq) in the absence of 60 microg estradiol; format: ADME, organism-based
Method in brief: (§4)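 Immature female Long Evans rats (21–24 days, 45–70 g), 3–5 per group, unanesthetized in retention cages, given 3 μCi (111 kBq) 125I-labeled steroid by lateral tail vein. Vehicle: ethanol diluted with saline containing 1% Tween-80, final ethanol 9%. +E2 group co-injected 60 μg unlabeled estradiol (1 h only). Killed under ether; tissues KCl-washed, weighed, gamma-counted. Output: %ID/g (mean, SE) and uterus to blood or nontarget (muscle, spleen, lungs) ratios.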

[11] = system: Rattus norvegicus; assay: Biodistribution in muscle of immature female rat after 3 hour administration of 3 micro Ci (111 kBq) in the absence of 60 microg estradiol; format: ADME, organism-based, Muscle tissue; method in brief: as §2
[12] = system: Rattus norvegicus; assay: Biodistribution in uterus of immature female rat after 1 hr administration of 3 micro Ci (111 kBq) in the absence of 60 microg estradiol; format: ADME, organism-based; method in brief: as §4
[13] = system: Rattus norvegicus; assay: Biodistribution in uterus of immature female rat after 3 hour administration of 3 micro Ci (111 kBq) in the absence of 60 microg estradiol; format: ADME, organism-based; method in brief: as §4
[14] = system: Rattus norvegicus; assay: Biodistribution in spleen of immature female rat after 12 hour administration of 3 micro Ci (111 kBq) in the absence of 60 microg estradiol; format: ADME, organism-based; method in brief: as §2
[15] = system: Rattus norvegicus; assay: Biodistribution in uterus of immature female rat after 1 hr administration of 3 micro Ci (111 kBq) in the presence of (+E2); format: ADME, organism-based; method in brief: as §4
[16] = system: Rattus norvegicus; assay: Biodistribution in uterus / spleen, muscle, lungs of immature female rat after 1 hr administration of 3 micro Ci (111 kBq) in the presence of (+E2); format: ADME, organism-based; method in brief: as §3
[17] = system: Rattus norvegicus; assay: Biodistribution in liver of immature female rat after 12 hour administration of 3 micro Ci (111 kBq) in the absence of 60 microg estradiol; format: ADME, organism-based; method in brief: as §1
[18] = system: Rattus norvegicus; assay: Biodistribution in liver of immature female rat after 1 hr administration of 3 micro Ci (111 kBq) in the presence of (+E2); format: ADME, organism-based; method in brief: as §1
[19] = system: Rattus norvegicus; assay: Biodistribution in thyroid of immature female rat after 5 hour administration of 3 micro Ci (111 kBq) in the absence of 60 microg estradiol; format: ADME, organism-based, Thyroid gland; method in brief: as §2
[20] = system: Rattus norvegicus; assay: Biodistribution in thyroid of immature female rat after 3 hour administration of 3 micro Ci (111 kBq) in the absence of 60 microg estradiol; format: ADME, organism-based, Thyroid gland; method in brief: as §2
[21] = system: Rattus norvegicus; assay: Biodistribution in uterus of immature female rat after 5 hour administration of 3 micro Ci (111 kBq) in the absence of 60 microg estradiol; format: ADME, organism-based; method in brief: as §4
[22] = system: Rattus norvegicus; assay: Biodistribution in blood of immature female rat after 12 hour administration of 3 micro Ci (111 kBq) in the absence of 60 microg estradiol; format: ADME, organism-based; method in brief: as §1
[23] = system: Rattus norvegicus; assay: Biodistribution in spleen of immature female rat after 1 hr administration of 3 micro Ci (111 kBq) in the absence of 60 microg estradiol; format: ADME, organism-based; method in brief: as §2
[24] = system: Rattus norvegicus; assay: Biodistribution in uterus / blood of immature female rat after 1 hr administration of 3 micro Ci (111 kBq) in the absence of 60 microg estradiol; format: ADME, organism-based; method in brief: as §3
[25] = system: Rattus norvegicus; assay: Biodistribution in kidney of immature female rat after 5 hour administration of 3 micro Ci (111 kBq) in the absence of 60 microg estradiol; format: ADME, organism-based; method in brief: as §1
[26] = system: Rattus norvegicus; assay: Biodistribution in uterus / blood of immature female rat after 1 hr administration of 3 micro Ci (111 kBq) in the presence of (+E2); format: ADME, organism-based; method in brief: as §3

| Structure (SMILES) | ID/g [2] | ID/g [3] | ID/g [4] | ID/g [5] | ID/g [6] | ID/g [7] | ID/g [8] | uterus to blood ratio [9] | Uterus to nontarget tissue (spleen, muscle, lungs) uptake ratio [10] | ID/g [11] | ID/g [12] | ID/g [13] | ID/g [14] | ID/g [15] | uterus-to-nontarget tissue uptake ratio [16] | ID/g [17] | ID/g [19] | ID/g [20] | ID/g [21] | ID/g [22] | other results |
| --- | --- | --- | --- | --- | --- | --- | --- | --- | --- | --- | --- | --- | --- | --- | --- | --- | --- | --- | --- | --- | --- |
| C[C@@H]1Cc2cc(O)c(F)cc2[C@H]2CC[C@@]3(C)[C@@H](CC[C@@]3(O)/C=C/I)[C@H]12 | 0.28% | 0.15% | 1.28% | 114% | 0.45% | 0.17% | 0.18% | 3.69% | 3% | 0.15% | 1.03% | 0.85% | 0.12% | 0.39% | 1.09% | 1% | 203% | 197% | 0.63% | 0.12% | ID/g [1]: 0.29%; ID/g [18]: 2.28%; ID/g [23]: 0.31%; uterus-to-blood ratio of %ID/g [24]: 4.49%; ID/g [25]: 0.26%; uterus/blood %ID/g ratio [26]: 1.34% |
| C[C@@H]1Cc2c(ccc(O)c2F)[C@H]2CC[C@@]3(C)[C@@H](CC[C@@]3(O)/C=C/I)[C@H]12 | 0.93% | 0.32% | 4.59% | 56% | 1.29% | 0.39% | 0.8% | 16.4% | 7.15% | 0.43% | 4.71% | 5.29% | 0.19% | 1.14% | 0.85% | 1.57% | 114% | 70% | 6.44% | 0.17% | ID/g [1]: 0.44%; ID/g [18]: 5.84%; ID/g [23]: 0.68%; uterus-to-blood ratio of %ID/g [24]: 12.53%; ID/g [25]: 0.89%; uterus/blood %ID/g ratio [26]: 2.68% |
| CO[C@H]1C[C@@]2(C)[C@@H](CC[C@@]2(O)/C=C\I)[C@@H]2CCc3c(ccc(O)c3F)[C@H]21 | 0.66% | 1.23% | 0.75% | 441% | 1.28% | 0.51% | 0.66% | 20.08% | 11.77% | 0.48% | 6.87% | 7.48% | 0.7% | 1.06% | 1.11% | 0.83% | 2369% | 1446% | 10.96% | 0.25% | ID/g [18]: 2.77%; ID/g [23]: 2.04%; uterus-to-blood ratio of %ID/g [24]: 10.55%; ID/g [25]: 1.08%; uterus/blood %ID/g ratio [26]: 1.3% |
| C[C@@H]1Cc2cc(O)c(F)cc2[C@H]2CC[C@@]3(C)[C@@H](CC[C@@]3(O)/C=C\I)[C@H]12 | 0.36% | 0.36% | 2.2% | 204% | 0.56% | 0.33% | 0.51% | 11.08% | 7.35% | 0.32% | 3.76% | 4.03% | 0.47% | 0.39% | 0.76% | 1.69% | 424% | 202% | 3.4% | 0.32% | ID/g [1]: 0.32%; ID/g [18]: 1.83%; ID/g [23]: 1.12%; uterus-to-blood ratio of %ID/g [24]: 8.3%; ID/g [25]: 0.54%; uterus/blood %ID/g ratio [26]: 1.2% |
| CO[C@H]1C[C@@]2(C)[C@@H](CC[C@@]2(O)/C=C/I)[C@@H]2CCc3cc(O)c(F)cc3[C@H]21 | 0.62% | 0.15% | 1.57% | 243% | 1.04% | 0.32% | 0.82% | 12.41% | 8.2% | 0.56% | 4.41% | 3.23% | 0.18% | 0.81% | 0.86% | 1.48% | 412% | 355% | 3.9% | 0.11% | ID/g [1]: 0.51%; ID/g [23]: 0.83%; uterus-to-blood ratio of %ID/g [24]: 9.82%; ID/g [25]: 1.52%; uterus/blood %ID/g ratio [26]: 1.6% |
| C[C@@H]1Cc2c(ccc(O)c2F)[C@H]2CC[C@@]3(C)[C@@H](CC[C@@]3(O)/C=C\I)[C@H]12 | 0.46% | 0.29% | 1.7% | 98% | 0.69% | 0.36% | 0.57% | 10.01% | 8.32% | 0.28% | 3.55% | 4.11% | 0.25% | 0.5% | 0.88% | 0.8% | 380% | 304% | 4.39% | 0.21% | ID/g [1]: 0.45%; ID/g [18]: 1.54%; ID/g [23]: 1.16%; uterus-to-blood ratio of %ID/g [24]: 8.35%; ID/g [25]: 0.67%; uterus/blood %ID/g ratio [26]: 1.16% |
